Laboratory results as given in ChEMBL document CHEMBL1144503, “Structure determination of inonotsuoxides A and B and in vivo anti-tumor promoting activity of inotodiol from the sclerotia of Inonotus obliquus” (Bioorg Med Chem, 2007).

species on record: Mus musculus; test: Suppression of DMBA/TPA-induced papilloma-formation in ICR mouse within 10 week; assay type: functional; details: not given

Structure (SMILES)	Activity [%]
CC(C)=CC[C@@H](O)[C@@H](C)[C@H]1CC[C@@]2(C)C3=C(CC[C@]12C)[C@@]1(C)CC[C@H](O)C(C)(C)[C@@H]1CC3 [INOTODIOL]	<30

tested on: Human gammaherpesvirus 4; test: Inhibition of TPA-induced EBV-EA activation in Raji cells at 10 mol ratio/TPA relative to control; values are per cent of control; details: not given

Structure (SMILES)	level, % of control [%]
CC(C)=CCC[C@@H](C(=O)O)[C@H]1CC[C@@]2(C)C3=C(CC[C@]12C)[C@@]1(C)CC[C@H](O)C(C)(C)[C@@H]1CC3 [TRAMETENOLIC ACID]	98.6
CC(C)=CC[C@@H](O)[C@@H](C)[C@H]1CC[C@@]2(C)C3=C(CC[C@]12C)[C@@]1(C)CC[C@H](O)C(C)(C)[C@@H]1CC3 [INOTODIOL]	93.1
CC(=O)O[C@H]1CC[C@]2(C)C3=C(CC[C@H]2C1(C)C)[C@]1(C)CC[C@H]([C@@H](CCC=C(C)C)C(=O)O)[C@@]1(C)CC3 [ACETYL TRAMETENOLIC ACID]	100
CC(C)=CCC[C@@H](C)[C@H]1CC[C@@]2(C)C3=C(CC[C@]12C)[C@@]1(C)CC[C@H](O)C(C)(C)[C@@H]1CC3 [LANOSTEROL]	96.3
C[C@@H]([C@H]1CC[C@@]2(C)C3=C(CC[C@]12C)[C@@]1(C)CC[C@H](O)C(C)(C)[C@@H]1CC3)[C@H]1C[C@H](O)C(C)(C)O1 [INONOTSUOXIDE A]	94.3

species on record: Mus musculus; test: Suppression of DMBA/TPA-induced papilloma-formation in ICR mouse at 85 nmol within 10 week; assay type: functional; details: not given

Structure (SMILES)	Activity [%]
CC1(C)CC[C@]2(C(=O)O)CC[C@]3(C)C(=CC[C@@H]4[C@@]5(C)CC[C@H](O)C(C)(C)[C@@H]5CC[C@]43C)[C@@H]2C1 [OLEANOLIC_ACID]	<30

species on record: Mus musculus; test: Toxicity in ICR mouse with DMBA/TPA-induced papilloma; assay type: organism-based; details: in vivo
Procedure, shortened: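 Specific pathogen-free female ICR mice, 6 weeks old, in three groups of 15. Shaved backs were initiated topically with DMBA (390 nmol) in 0.1 ml acetone. From one week later, TPA (1.7 nmol) in 0.1 ml acetone was applied to the skin twice weekly. Treated groups also received 85 nmol of test agent with TPA. Mice were followed to week 20.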

Structure (SMILES)	Activity
CC1(C)CC[C@]2(C(=O)O)CC[C@]3(C)C(=CC[C@@H]4[C@@]5(C)CC[C@H](O)C(C)(C)[C@@H]5CC[C@]43C)[C@@H]2C1 [OLEANOLIC_ACID]	Non-toxic
CC(C)=CC[C@@H](O)[C@@H](C)[C@H]1CC[C@@]2(C)C3=C(CC[C@]12C)[C@@]1(C)CC[C@H](O)C(C)(C)[C@@H]1CC3 [INOTODIOL]	Non-toxic

tested on: Human gammaherpesvirus 4; test: Inhibition of TPA-induced EBV-EA activation in Raji cells at 100 mol ratio/TPA relative to control; values are per cent of control; details: not given

Structure (SMILES)	level, % of control [%]
CC(C)=CCC[C@@H](C(=O)O)[C@H]1CC[C@@]2(C)C3=C(CC[C@]12C)[C@@]1(C)CC[C@H](O)C(C)(C)[C@@H]1CC3 [TRAMETENOLIC ACID]	75.4
CC(C)=CC[C@@H](O)[C@@H](C)[C@H]1CC[C@@]2(C)C3=C(CC[C@]12C)[C@@]1(C)CC[C@H](O)C(C)(C)[C@@H]1CC3 [INOTODIOL]	66.1
CC(=O)O[C@H]1CC[C@]2(C)C3=C(CC[C@H]2C1(C)C)[C@]1(C)CC[C@H]([C@@H](CCC=C(C)C)C(=O)O)[C@@]1(C)CC3 [ACETYL TRAMETENOLIC ACID]	79
CC(C)=CCC[C@@H](C)[C@H]1CC[C@@]2(C)C3=C(CC[C@]12C)[C@@]1(C)CC[C@H](O)C(C)(C)[C@@H]1CC3 [LANOSTEROL]	74.3
C[C@@H]([C@H]1CC[C@@]2(C)C3=C(CC[C@]12C)[C@@]1(C)CC[C@H](O)C(C)(C)[C@@H]1CC3)[C@H]1C[C@H](O)C(C)(C)O1 [INONOTSUOXIDE A]	71.3

tested on: Human gammaherpesvirus 4; test: Inhibition of TPA-induced EBV-EA activation in Raji cells at 1000 mol ratio/TPA relative to control; values are per cent of control; details: not given

Structure (SMILES)	level, % of control [%]
CC(C)=CCC[C@@H](C(=O)O)[C@H]1CC[C@@]2(C)C3=C(CC[C@]12C)[C@@]1(C)CC[C@H](O)C(C)(C)[C@@H]1CC3 [TRAMETENOLIC ACID]	9.2
CC(C)=CC[C@@H](O)[C@@H](C)[C@H]1CC[C@@]2(C)C3=C(CC[C@]12C)[C@@]1(C)CC[C@H](O)C(C)(C)[C@@H]1CC3 [INOTODIOL]	2.4
CC(=O)O[C@H]1CC[C@]2(C)C3=C(CC[C@H]2C1(C)C)[C@]1(C)CC[C@H]([C@@H](CCC=C(C)C)C(=O)O)[C@@]1(C)CC3 [ACETYL TRAMETENOLIC ACID]	12.7
CC(C)=CCC[C@@H](C)[C@H]1CC[C@@]2(C)C3=C(CC[C@]12C)[C@@]1(C)CC[C@H](O)C(C)(C)[C@@H]1CC3 [LANOSTEROL]	4.9
C[C@@H]([C@H]1CC[C@@]2(C)C3=C(CC[C@]12C)[C@@]1(C)CC[C@H](O)C(C)(C)[C@@H]1CC3)[C@H]1C[C@H](O)C(C)(C)O1 [INONOTSUOXIDE A]	6.3

tested on: Human gammaherpesvirus 4; test: Inhibition of TPA-induced EBV-EA activation in Raji cells at 500 mol ratio/TPA relative to control; values are per cent of control; details: not given

Structure (SMILES)	level, % of control [%]
CC(C)=CCC[C@@H](C(=O)O)[C@H]1CC[C@@]2(C)C3=C(CC[C@]12C)[C@@]1(C)CC[C@H](O)C(C)(C)[C@@H]1CC3 [TRAMETENOLIC ACID]	45
CC(C)=CC[C@@H](O)[C@@H](C)[C@H]1CC[C@@]2(C)C3=C(CC[C@]12C)[C@@]1(C)CC[C@H](O)C(C)(C)[C@@H]1CC3 [INOTODIOL]	37.6
CC(=O)O[C@H]1CC[C@]2(C)C3=C(CC[C@H]2C1(C)C)[C@]1(C)CC[C@H]([C@@H](CCC=C(C)C)C(=O)O)[C@@]1(C)CC3 [ACETYL TRAMETENOLIC ACID]	47.8
CC(C)=CCC[C@@H](C)[C@H]1CC[C@@]2(C)C3=C(CC[C@]12C)[C@@]1(C)CC[C@H](O)C(C)(C)[C@@H]1CC3 [LANOSTEROL]	44.7
C[C@@H]([C@H]1CC[C@@]2(C)C3=C(CC[C@]12C)[C@@]1(C)CC[C@H](O)C(C)(C)[C@@H]1CC3)[C@H]1C[C@H](O)C(C)(C)O1 [INONOTSUOXIDE A]	42

tested on: Raji; test: Cell viability in Raji cells at 1000 mol ratio/TPA relative to control; assay type: functional, Homo sapiens; details: not given
Procedure, shortened: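 Raji cells under the EBV-EA induction conditions (n-butyric acid 4 mmol plus TPA 32 pmol, 48 h, 37 C), with test compound added in DMSO at 1000 mol ratio to TPA. Viability was assayed by Trypan blue staining and reported as a percentage.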

Structure (SMILES)	Activity [%]
CC(C)=CCC[C@@H](C(=O)O)[C@H]1CC[C@@]2(C)C3=C(CC[C@]12C)[C@@]1(C)CC[C@H](O)C(C)(C)[C@@H]1CC3 [TRAMETENOLIC ACID]	70
CC(C)=CC[C@@H](O)[C@@H](C)[C@H]1CC[C@@]2(C)C3=C(CC[C@]12C)[C@@]1(C)CC[C@H](O)C(C)(C)[C@@H]1CC3 [INOTODIOL]	70
CC(=O)O[C@H]1CC[C@]2(C)C3=C(CC[C@H]2C1(C)C)[C@]1(C)CC[C@H]([C@@H](CCC=C(C)C)C(=O)O)[C@@]1(C)CC3 [ACETYL TRAMETENOLIC ACID]	70
CC(C)=CCC[C@@H](C)[C@H]1CC[C@@]2(C)C3=C(CC[C@]12C)[C@@]1(C)CC[C@H](O)C(C)(C)[C@@H]1CC3 [LANOSTEROL]	70
C[C@@H]([C@H]1CC[C@@]2(C)C3=C(CC[C@]12C)[C@@]1(C)CC[C@H](O)C(C)(C)[C@@H]1CC3)[C@H]1C[C@H](O)C(C)(C)O1 [INONOTSUOXIDE A]	70
CC(=O)O[C@H]1C[C@H]([C@@H](C)[C@H]2CC[C@@]3(C)C4=C(CC[C@]23C)[C@@]2(C)CC[C@H](OC(C)=O)C(C)(C)[C@@H]2CC4)OC1(C)C	70
